Measured values gathered from unrelated publications.
Lines come from different studies, so protocols differ. pEC50, pIC50, pKd: −log10 of the molar value.
GLP1R: Glucagon-like peptide 1 receptor (GLP1R, Homo sapiens, UniProt P43220)
PPARG: Peroxisome proliferator-activated receptor gamma (PPARG, Homo sapiens, UniProt P37231)
HDAC5: Histone deacetylase 5 (HDAC5, Homo sapiens, UniProt Q9UQL6)

| SMILES | target | assay | conditions | measurement | result |
| --- | --- | --- | --- | --- | --- |
| CC[C@H](C)[C@H](NC(=O)[C@H](CC(=O)O)NC(=O)[C@H](CO)NC(=O)[C@@H](NC(=O)[C@H](Cc1ccccc1)NC(=O)[C@@H](NC(=O)CNC(=O)[C@H](CC(=O)O)NC(=O)[C@H](C)NC(=O)[C@@H](N)Cc1c[nH]cn1)[C@@H](C)O)[C@@H](C)O)C(=O)N[C@@H](CC(N)=O)C(=O)N[C@@H](CCCCN)C(=O)N[C@H](C(=O)N[C@@H](CC(C)C)C(=O)N[C@@H](CC(=O)O)C(=O)N[C@@H](CC(=O)O)C(=O)N[C@@H](CCSC)C(=O)N[C@@H](C)C(=O)N[C@@H](C)C(=O)N[C@@H](CCCCN)C(=O)N[C@@H](CCC(=O)O)C(=O)N[C@@H](Cc1ccccc1)C(=O)N[C@@H](CC(C)C)C(=O)N[C@@H](CCCCN)C(=O)N[C@@H](Cc1c[nH]c2ccccc12)C(=O)N[C@@H](CC(C)C)C(=O)N[C@H](C(=O)N[C@@H](CC(N)=O)C(=O)N[C@H](C(=O)N[C@@H](CCCCN)C(=O)N[C@H](C(=O)N[C@H](C(=O)N[C@@H](CCC(N)=O)C(=O)O)[C@@H](C)O)C(C)C)[C@@H](C)O)[C@@H](C)CC)[C@@H](C)CC | GLP1R | reporter gene, agonist, luciferase | – | pEC50 | 8.55 |
| Cc1ccc(-c2ccc(F)cc2COc2ccc(CCC(=O)O)cc2)cc1 | PPARG | reporter gene, agonist, luciferase | – | pEC50 | < 4.00 |
| CCOC(=O)CCCCCOc1ccc(Cl)cc1NC(=O)Nc1cnc(C#N)cn1 | Serine/threonine-protein kinase Chk1 (CHEK1, Homo sapiens, UniProt O14757) | enzyme activity, inhibitor | – | pIC50 | 6.42 |
| O=C(CCCCCCC(=O)Nc1ccc([C@H]2O[C@@H](CSc3nc(-c4ccccc4)c(-c4ccccc4)o3)C[C@@H](c3ccc(CO)cc3)O2)cc1)NO | HDAC5 | cell-free assay | – | pKd | < 4.52 |
| CCCCCCCC/C=C\CCCCCCCC(=O)O[C@H](CC(=O)[O-])C[N+](C)(C)C | Pantothenate kinase 3 (PANK3, Homo sapiens, UniProt Q9H999) | enzyme activity, inhibitor, radiometric | – | pEC50 | 6.22 |
| CCCCc1nc2c(o1)c(N)nc1ccccc12 | Toll-like receptor 8 (TLR8, Homo sapiens, UniProt Q9NR97) | reporter gene, agonist | – | pEC50 | 4.90 |
| CCn1cncc1Cn1c(CN2CCC(c3cccc(OCc4ccc(F)cc4F)n3)CC2)nc2ccc(C(=O)O)cc21 | Glucagon-like peptide 1 receptor (GLP1R, Homo sapiens, UniProt P43220, L260F) | cAMP, agonist, TR-FRET | – | pEC50 | 10.05 |
| CC[C@@H](Oc1cccc(CN(CCCOc2ccc(OC)cc2)c2nc3ccccc3o2)c1)C(=O)O | PPARG | binding, ITC | – | pKd | 5.04 |
| c1ccc2c(Oc3nc(Nc4ccc(N5CCOCC5)cc4)c4ncn(C5CCCCC5)c4n3)cccc2c1 | Protein smoothened (SMO, Homo sapiens, UniProt Q99835) | GTPγS binding, agonist, radiometric | cell membranes | pEC50 | 6.64 |
| CC[C@H](C)[C@H](NC(=O)[C@H](Cc1ccccc1)NC(=O)[C@H](CCC(=O)O)NC(=O)[C@H](CCCCN)NC(=O)[C@H](C)NC(=O)[C@H](C)NC(=O)[C@H](CCC(N)=O)NC(=O)CNC(=O)[C@H](CCC(=O)O)NC(=O)[C@H](CC(C)C)NC(=O)[C@H](Cc1ccc(O)cc1)NC(=O)[C@H](CO)NC(=O)[C@H](CO)NC(=O)[C@@H](NC(=O)[C@H](CC(=O)O)NC(=O)[C@H](CO)NC(=O)[C@@H](NC(=O)[C@H](Cc1ccccc1)NC(=O)[C@@H](NC(=O)CNC(=O)[C@H](CCC(=O)O)NC(=O)[C@H](C)NC(=O)[C@H](Cc1c[nH]cn1)NC[C@H](C)N)[C@@H](C)O)[C@@H](C)O)C(C)C)C(=O)N[C@@H](C)C(=O)N[C@@H](Cc1c[nH]c2ccccc12)C(=O)N[C@@H](CC(C)C)C(=O)N[C@H](C(=O)N[C@@H](CCCCN)C(=O)NCC(=O)N[C@@H](CCCNC(=N)N)C(N)=O)C(C)C | GLP1R | reporter gene, agonist, luciferase | – | pEC50 | 11.60 |
| COc1cc(Nc2ncc3c(n2)-c2ccc(Cl)cc2C(c2c(F)cccc2OC)=NC3)ccc1C(=O)NCCOCCOCCNC(=O)COc1cccc2c1C(=O)N(C1CCC(=O)NC1=O)C2=O (stereo not drawn) | Ferrochelatase, mitochondrial (FECH, Homo sapiens, UniProt P22830) | binding | lysate | pKd | 5.19 |
| CCN(CC)Cc1ccc2cc(COC(=O)Nc3ccc(C(=O)NO)cc3)ccc2c1 | HDAC5 | cell-free assay | – | pKd | < 4.52 |
